# Measured values from different studies.
# Lines come from different studies, so protocols differ.
# AKT2: RAC-beta serine/threonine-protein kinase (AKT2, Homo sapiens, UniProt P31751)
# PDK1: [Pyruvate dehydrogenase (acetyl-transferring)] kinase isozyme 1, mitochondrial (PDK1, Homo sapiens, UniProt Q15118)
Structure (SMILES),target,test,conditions,measurement,value
COc1cc(-c2cncc3c2CN(C)Cc2cc(N4CCNCC4)ccc2-3)cc(OC)c1OC,AKT2,"enzyme activity, inhibitor",1 µM,remaining activity,132%
O=C(c1ccccc1)c1ccc(Oc2ccc(C(=O)C(Cl)Cl)cc2[N+](=O)[O-])cc1,PDK1,"enzyme activity, inhibitor, ATP luminescence",10 µM,inhibition,36.9%
C=CC(=O)N1CCC(COCC(=O)N2CCN(c3nc(-c4cnc(N)nc4C(F)F)nc(N4CCOC[C@@H]4C)n3)CC2)CC1,AKT2,"binding, competition with immobilised ligand",1 µM,remaining binding,100%
CC(=O)Nc1ccc(Oc2ccc(C(=O)C(Cl)Cl)cc2[N+](=O)[O-])cc1,PDK1,"enzyme activity, inhibitor, ATP luminescence",10 µM,inhibition,22.7%
Cc1ncsc1-c1ccc(CNC(=O)[C@@H]2C[C@@H](O)CN2C(=O)[C@@H](NC(=O)CCCCCCCCNC(=O)CN2CCN(C(=O)c3ccc(Nc4nc(C5CC5)cn5c(-c6cn[nH]c6)cnc45)c(F)c3)CC2)C(C)(C)C)cc1,"Mitogen-activated protein kinase kinase kinase 19 (MAP3K19, Homo sapiens, UniProt Q56UN5)","cell-free assay, competition with immobilised ligand",1 µM,inhibition,> 65%
CNc1ncc2c(/C=C/C(=O)N3CCC(OC)CC3)nn(Cc3cccc(C(F)(F)F)c3)c2n1,"Vascular endothelial growth factor receptor 1 (FLT1, Homo sapiens, UniProt P17948)","enzyme activity, inhibitor, radiometric",1 µM,remaining activity,95%
O=C(c1ccc(Oc2ccc3c(c2)OCO3)c([N+](=O)[O-])c1)C(Cl)Cl,PDK1,"enzyme activity, inhibitor, ATP luminescence",10 µM,inhibition,20.3%
Cc1cc([C@@H](C)Nc2ccccc2C(=O)O)c2nc(N3CCC(F)(F)CC3)c(C#N)c(=O)n2c1,"Casein kinase I isoform gamma-2 (CSNK1G2, Homo sapiens, UniProt P78368)","binding, competition with immobilised ligand",1 µM,remaining binding,100%
Cc1cc(NC(=O)c2cccc(NC(=O)/C=C/CN(C)C)c2)ccc1Nc1nccc(-c2cccnc2)n1,"Mast/stem cell growth factor receptor Kit (KIT, Homo sapiens, UniProt P10721)","binding, competition with immobilised ligand",1 µM,remaining binding,4.1%
